Experimental data published in PubChem BioAssay.
Calls of active or inactive are those of the source. Cut-off read from the data, not from the text of the source, unless noted: active = inhibition above about 30%; inactive = the rest.

How the values were obtained:
[1] = Her2 expression decrease, cell viability multiplex – SKBR3 breast tumor cells, AlphaScreen, ATP viability, primary screen (AID 461;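 active = Her2 level under about 52% in both replicate screens, with viability over 70% of control, limit read from the data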;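 for Her2 level: lower value means less Her2 protein in the cells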;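 for viability: percent of carrier control wells set as 100% viability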); conditions: SKBR3 Her2 protein level, 18-24 h, measured here: SKBR3 viability, ATP luminescence, at 10 µM
[2] = target: Receptor tyrosine-protein kinase erbB-2 (Homo sapiens) (UniProt P04626); test: as above; conditions: 18-24 h, at 10 µM, stronger effect = lower value
[3] = reduced viability of SK-BR-3 breast cancer cells – cell-based, 24 h, human, pilot screen (AID 572;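 active = viability at or below 10% of carrier control in both of two separate runs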;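 note: compound exposure lasted between 18 and 24 h rather than exactly 24 h; 100% = carrier-treated control wells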); conditions: SK-BR-3 viability, CellTiter-Glo luminescence, at 10 µM, stronger effect = lower value
[4] = HUVEC growth inhibition – cell-based, human, primary screen (AID 575;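 active = viability at or below 30% in both replicate assays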;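 note: 100% = median of untreated cell wells with 0.1% DMSO on each plate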); conditions: HUVEC proliferation, CellTiter-Glo luminescence, 72 h; at 10 µM; stronger effect = lower value
Procedure, shortened: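 Test system: primary human umbilical vein endothelial cells. Quantity: 1250 cells/well. Compound: single 10 µM dose, 0.1% DMSO, from 5x medium stock. Timing: 72 h treatment at 37 °C. Detection: ATP-based CellTiter-Glo luminescent read. Benchmarks: vehicle and MePR control wells. Format: 384-well plates coated with collagen.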

[5] = H69AR cell proliferation blockers – human, duplicate replicates, primary screen (AID 580;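 active = viability at or under a set limit in both replicates, limit being median viability minus 3 SD, cut at about 48% in these data, passing the limit was not always enough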;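 note: 100% = mean luminescence of untreated wells and 0% = no signal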); conditions: H69AR lung tumor cells viability, ATP luminescence, 72 h; at 10 µM; stronger effect = lower value
[6] = MRP1 drug-resistance reversers in H69AR cells – cell-based, doxorubicin co-treatment, pilot screen (AID 601;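 active = viability loss from added drug above about 55%, and viability with drug at most 40%, in both replicates, limit read from the data, passing the limit was not always enough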); conditions: CellTiter-Glo, 72 h, at 10 µM; for differential viability (reversal): stronger effect = higher value
[7] = yeast transport mutant growth inhibition pilot in 384-well plates, post-Golgi transport modulator project (AID 636; in the data active = inhibition above about 31%); conditions: absorbance 615 nm, about 18 h, stronger effect = higher value
[8] = growth suppression of yeast trafficking mutant, preliminary HTS, modulators of trafficking downstream of Golgi apparatus project, 1536-format plate, OD 615 nm (AID 637); conditions: yeast transport mutant growth, absorbance 615 nm, 18 h; stronger effect = higher value
[9] = H69AR cells + 2 uM doxorubicin, measured here: viability with 2 uM doxorubicin, stronger effect = lower value
[10] = H69AR cells, compound alone cytotoxicity

Sequence of Receptor tyrosine-protein kinase erbB-2 (Homo sapiens) (P04626 whole entry, looked up): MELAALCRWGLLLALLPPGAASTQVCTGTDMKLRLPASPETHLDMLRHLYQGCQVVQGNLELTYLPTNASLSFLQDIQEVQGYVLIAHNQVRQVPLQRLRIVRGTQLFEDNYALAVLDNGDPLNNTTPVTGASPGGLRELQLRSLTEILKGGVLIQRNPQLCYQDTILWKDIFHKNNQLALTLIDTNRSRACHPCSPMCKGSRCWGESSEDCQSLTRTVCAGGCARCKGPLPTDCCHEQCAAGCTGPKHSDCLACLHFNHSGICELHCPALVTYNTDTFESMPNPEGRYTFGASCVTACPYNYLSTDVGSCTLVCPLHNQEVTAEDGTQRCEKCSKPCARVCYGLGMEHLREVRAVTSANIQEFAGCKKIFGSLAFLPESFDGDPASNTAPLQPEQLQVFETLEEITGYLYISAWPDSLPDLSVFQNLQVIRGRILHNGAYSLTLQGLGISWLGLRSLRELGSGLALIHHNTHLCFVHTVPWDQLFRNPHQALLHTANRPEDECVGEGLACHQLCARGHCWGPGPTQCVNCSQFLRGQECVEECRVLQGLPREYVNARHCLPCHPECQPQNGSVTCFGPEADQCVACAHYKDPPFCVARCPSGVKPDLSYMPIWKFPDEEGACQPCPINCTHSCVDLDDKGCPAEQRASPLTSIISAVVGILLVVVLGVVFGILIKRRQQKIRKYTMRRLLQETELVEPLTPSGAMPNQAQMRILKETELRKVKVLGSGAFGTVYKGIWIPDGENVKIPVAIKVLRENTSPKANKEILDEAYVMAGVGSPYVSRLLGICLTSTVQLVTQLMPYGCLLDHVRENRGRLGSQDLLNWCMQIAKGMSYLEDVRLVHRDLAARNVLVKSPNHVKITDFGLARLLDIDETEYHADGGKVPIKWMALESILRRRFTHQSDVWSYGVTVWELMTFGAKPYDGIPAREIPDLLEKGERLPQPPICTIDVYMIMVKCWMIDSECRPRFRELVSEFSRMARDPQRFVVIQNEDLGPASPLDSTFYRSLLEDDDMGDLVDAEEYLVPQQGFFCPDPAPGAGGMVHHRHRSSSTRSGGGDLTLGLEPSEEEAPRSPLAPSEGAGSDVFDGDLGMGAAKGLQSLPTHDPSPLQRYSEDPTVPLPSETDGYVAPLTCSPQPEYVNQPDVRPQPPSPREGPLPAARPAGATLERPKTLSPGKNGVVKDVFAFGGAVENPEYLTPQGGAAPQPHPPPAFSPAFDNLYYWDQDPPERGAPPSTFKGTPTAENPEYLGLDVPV

| SMILES | viability [1] [%] | Her2 level [2] | viability [3] | viability [4] | viability [5] | differential viability (reversal) ([6]; H69AR cells + 2 uM doxorubicin) | viability [6, 9] [%] | viability [6, 10] [%] | inhibition [7] | inhibition [8] |
| --- | --- | --- | --- | --- | --- | --- | --- | --- | --- | --- |
| CC1CCN(C(=S)c2ccccc2O)CC1 | 116 | 105% (inactive) | 116% (inactive) | 92.8% (inactive) | 89% (inactive) | -0.9% (inactive) | 89.9 | 89 | -5.2% (inactive) | -6.29% (inactive) |
| COc1ccc(CN(C(=O)c2ccccc2OC)C2CCS(=O)(=O)C2)cc1 (stereo not given) | 95 | 90.5% (inactive) | 95% (inactive) | 115% (inactive) | 96.8% (inactive) | 7.03% (inactive) | 89.8 | 96.8 | -0.53% (inactive) | 9.34% (inactive) |
| O=C(O)c1ccc2noc(-c3ccccc3)c2c1 | 127 | 106% (inactive) | 127% (inactive) | 86.9% (inactive) | 97.8% (inactive) | 5.36% (inactive) | 92.4 | 97.8 | -4.74% (inactive) | -4% (inactive) |
| Cc1nnc(N(C)C(=O)c2cccnc2)s1 | 110 | 110% (inactive) | 110% (inactive) | 93.1% (inactive) | 88.7% (inactive) | 1.22% (inactive) | 87.5 | 88.7 | 0.96% (inactive) | 3.33% (inactive) |
| COc1c2ccoc2nc2c(OC)c(OCC(O)C(C)(C)O)ccc12 (stereo not given) | 100 | 97.5% (inactive) | 100% (inactive) | 94.4% (inactive) | 95.4% (inactive) | 2.17% (inactive) | 93.2 | 95.4 | -2.8% (inactive) | 3.39% (inactive) |
| O=C(Cc1ccc(Br)cc1)N1CCCCCC1 | 108 | 106% (inactive) | 108% (inactive) | 115% (inactive) | 97.9% (inactive) | 8.29% (inactive) | 89.6 | 97.9 | -4.08% (inactive) | -0.49% (inactive) |
| COc1cc(C2c3c(n[nH]c3C)C(=O)N2c2ccc(C)cc2)ccc1O (stereo not given) | 113 | 73% (inactive) | 113% (inactive) | 88.9% (inactive) | 101% (inactive) | 3.7% (inactive) | 97 | 101 | -3.87% (inactive) | -2.3% (inactive) |
| Clc1ccc(OCCCn2cncn2)cc1Cl | 104 | 99% (inactive) | 104% (inactive) | 92.5% (inactive) | 80.2% (inactive) | -6.33% (inactive) | 86.5 | 80.2 | 2.03% (inactive) | 16.4% (inactive) |
| Cc1cc(C)cc(-n2ccnc2SCC(=O)Nc2ccc3c(c2)OCCO3)c1 | 119 | 93.5% (inactive) | 119% (inactive) | 90.7% (inactive) | 99.3% (inactive) | 8.09% (inactive) | 91.2 | 99.3 | -6.05% (inactive) | -0.91% (inactive) |
| NC(=O)C1(N2CCCCC2)CCN(CC(=O)Nc2cc(Cl)ccc2Cl)CC1 | 105 | 91.5% (inactive) | 105% (inactive) | 81.6% (inactive) | 91.8% (inactive) | -11.5% (inactive) | 103 | 91.8 | -1.6% (inactive) | 2.79% (inactive) |
| CCOC(=O)CN1C2=NCCN2c2ccccc21 | 89.5 | 82% (inactive) | 89.5% (inactive) | 96.1% (inactive) | 99% (inactive) | 10.9% (inactive) | 88.1 | 99 | -2.63% (inactive) | -4% (inactive) |
| COc1ccc(C)cc1NC(=O)CN1CCN(S(=O)(=O)c2ccc(Cl)cc2)CC1 | 81.5 | 87% (inactive) | 81.5% (inactive) | 74.7% (inactive) | 82.6% (inactive) | 25.3% (inactive) | 57.3 | 82.6 | -3.55% (inactive) | -2.17% (inactive) |
| COCc1nnc(NC(=O)c2ccc(NC(C)=O)cc2)s1 | 100 | 102% (inactive) | 100% (inactive) | 86.4% (inactive) | 105% (inactive) | 14.8% (inactive) | 90.2 | 105 | 0.13% (inactive) | -9.19% (inactive) |
| Cc1cc(C)c2c(n1)nn1c(NCCCN3CCOCC3)cc(C)nc21 | 106 | 79% (inactive) | 106% (inactive) | 98.8% (inactive) | 97.7% (inactive) | 7.13% (inactive) | 90.6 | 97.7 | -5.54% (inactive) | 2.38% (inactive) |
| Oc1ccc(N2CCN(C(c3cccnc3)c3nnnn3Cc3ccccc3)CC2)cc1 (stereo not given) | 85 | 92% (inactive) | 85% (inactive) | 83.5% (inactive) | 90.2% (inactive) | -2.76% (inactive) | 92.9 | 90.2 | -4.74% (inactive) | -2% (inactive) |
| CCOC(=O)C1CCN(Cc2ccc(C(=O)OC)cc2)CC1 | 93.5 | 106% (inactive) | 93.5% (inactive) | 87% (inactive) | 87.4% (inactive) | 4.25% (inactive) | 83.2 | 87.4 | -4.08% (inactive) | -1.8% (inactive) |

| SMILES | viability [1] [%] | Her2 level [2] | viability [3] | viability [4] | viability [5] | differential viability (reversal) ([6]; H69AR cells + 2 uM doxorubicin) | viability [6, 9] [%] | viability [6, 10] [%] | inhibition [7] | inhibition [8] |
| --- | --- | --- | --- | --- | --- | --- | --- | --- | --- | --- |
| COC1CCCCC1NS(=O)(=O)c1ccccc1 (stereo not given) | 106 | 96.5% (inactive) | 106% (inactive) | 97.8% (inactive) | 97.7% (inactive) | 1.47% (inactive) | 96.2 | 97.7 | -3.59% (inactive) | 3.17% (inactive) |
| Nc1c(N2CCCCC2)c(=O)[nH]c(=O)n1-c1ccccc1 | 105 | 139% (inactive) | 105% (inactive) | 102% (inactive) | 109% (inactive) | 13.9% (inactive) | 95.3 | 109 | -2.86% (inactive) | -4.33% (inactive) |
| CCOC(=O)C1=C(CSc2nc(C)cc(C)c2C#N)OC(N)=C(C#N)C1c1cccs1 (stereo not given) | 108 | 85.5% (inactive) | 108% (inactive) | 78.5% (inactive) | 83.1% (inactive) | 8.64% (inactive) | 74.5 | 83.1 | -5.33% (inactive) | 0.16% (inactive) |
| COC(=O)c1ccccc1NC(=O)Nc1cccs1 | 99.5 | 90.5% (inactive) | 99.5% (inactive) | 84.3% (inactive) | 82.4% (inactive) | 7.46% (inactive) | 74.9 | 82.4 | -3.73% (inactive) | 0% (inactive) |
| Cc1coc(NC(=O)CSc2nc(-c3ccncc3)cc(C(F)(F)F)c2C#N)n1 | 106 | 71% (inactive) | 106% (inactive) | 79% (inactive) | 71.8% (inactive) | 1.41% (inactive) | 70.4 | 71.8 | -2.5% (inactive) | 0.73% (inactive) |
| Cn1c(=O)cc(SCC(=O)NCC2CCCO2)c2ccc(Cl)cc21 (stereo not given) | 88.5 | 88% (inactive) | 88.5% (inactive) | 89% (inactive) | 85.1% (inactive) | -4% (inactive) | 89.1 | 85.1 | -0.26% (inactive) | -3.71% (inactive) |
| CCn1nnnc1SCC(=O)N1CCOCC1 | 116 | 91% (inactive) | 116% (inactive) | 101% (inactive) | 97.6% (inactive) | 11.3% (inactive) | 86.3 | 97.6 | -4.53% (inactive) | 3.44% (inactive) |
| CC(C)(C)c1ccc(O)c(N)c1 | 86 | 93.5% (inactive) | 86% (inactive) | 106% (inactive) | 94.2% (inactive) | -0.85% (inactive) | 95.1 | 94.2 | -5.21% (inactive) | -3.33% (inactive) |
| Cc1cc(C)n2nc(SCC(=O)N(C)c3ccccc3)nc2n1 | 89.5 | 87% (inactive) | 89.5% (inactive) | 94.8% (inactive) | 104% (inactive) | 1.41% (inactive) | 102 | 104 | -7.57% (inactive) | 6.39% (inactive) |
| CN(CC(O)COc1ccc(OCC(O)CN(C)C2CCCCC2)cc1)C1CCCCC1 (stereo not given) | 88 | 82% (inactive) | 88% (inactive) | 65.5% (inactive) | 89.9% (inactive) | 10.4% (inactive) | 79.5 | 89.9 | -5.66% (inactive) | 4.6% (inactive) |
| O=C(O)CSc1ccc2ccccc2n1 | 95.5 | 81% (inactive) | 95.5% (inactive) | 106% (inactive) | 90% (inactive) | 9.33% (inactive) | 80.7 | 90 | -7.47% (inactive) | 5.48% (inactive) |
| COC(=O)C1C(=O)C2=C(CC1C)NC(=O)CC2c1ccccc1 (stereo not given) | 102 | 97% (inactive) | 102% (inactive) | 91.7% (inactive) | 103% (inactive) | 15.2% (inactive) | 87.9 | 103 | -3.55% (inactive) | 5.33% (inactive) |
| COC(=O)[C@H](CCSC)NC(=O)Nc1cc(C)ccc1C | 124 | 89% (inactive) | 124% (inactive) | 84.1% (inactive) | 82.2% (inactive) | -7.82% (inactive) | 90 | 82.2 | -6.22% (inactive) | 5.71% (inactive) |
| COc1ccccc1N(C)S(=O)(=O)c1ccc(C(=O)NC2=NCCS2)cc1 | 104 | 95% (inactive) | 104% (inactive) | 85.8% (inactive) | 96.2% (inactive) | -3.23% (inactive) | 99.5 | 96.2 | 0% (inactive) | -5.4% (inactive) |
| O=c1c2ccccc2nc(SCc2cn3ccsc3n2)n1-c1ccc(F)cc1 | 73 | 102% (inactive) | 73% (inactive) | 64.6% (inactive) | 102% (inactive) | -13.3% (inactive) | 115 | 102 | -6.44% (inactive) | 1.43% (inactive) |
| O=C(CSc1nnc(-c2cccs2)o1)NCC1CN(Cc2ccccc2)CCO1 (stereo not given) | 99.5 | 90.5% (inactive) | 99.5% (inactive) | 106% (inactive) | 85.1% (inactive) | -13.7% (inactive) | 98.8 | 85.1 | -1.69% (inactive) | -1.9% (inactive) |
